In ChEMBL document CHEMBL5357037, “Scaffold hopping based designing of selective ALDH1A1 inhibitors to overcome cyclophosphamide resistance: synthesis and biological evaluation” (RSC Med Chem, 2024):
The source made the active and inactive calls. The calls are words filed in the database; no cut-off is given here.

Experiments:
[1] = target: T1, Aldehyde dehydrogenase 1A1 (Homo sapiens) (UniProt P00352); assay: Inhibition of human ALDH1A1 using propionaldehyde as substrate at 10 uM preincubated with enzyme for 15 mins followed by substrate addition in presence of NAD+ and measured for 5 mins by spectrophotometric analysis; details: time 20.0 min
T1 sequence (whole entry): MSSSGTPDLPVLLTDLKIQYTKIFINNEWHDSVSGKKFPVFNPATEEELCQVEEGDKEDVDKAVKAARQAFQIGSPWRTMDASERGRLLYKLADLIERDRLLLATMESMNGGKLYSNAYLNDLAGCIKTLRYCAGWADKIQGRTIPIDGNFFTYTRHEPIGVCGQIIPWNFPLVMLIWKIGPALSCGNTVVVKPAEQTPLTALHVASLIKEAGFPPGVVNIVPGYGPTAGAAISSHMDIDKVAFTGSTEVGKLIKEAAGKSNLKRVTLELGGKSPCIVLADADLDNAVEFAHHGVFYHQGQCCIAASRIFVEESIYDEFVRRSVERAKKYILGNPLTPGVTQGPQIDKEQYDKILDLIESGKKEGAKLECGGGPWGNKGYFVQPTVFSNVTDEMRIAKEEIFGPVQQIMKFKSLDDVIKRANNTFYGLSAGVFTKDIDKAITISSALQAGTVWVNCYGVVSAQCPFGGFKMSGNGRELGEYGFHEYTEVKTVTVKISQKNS
Procedure, shortened: (§1)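 Human recombinant ALDH1A1, ALDH2 or ALDH3A1 preincubated with test compounds for 15 min at 25 °C. NADH absorbance read kinetically for 5 min. IC50 fitted from five concentrations vs %inhibition. Single-point final concentrations were 10 μM for ALDH1A1 and 100 μM for ALDH2 and ALDH3A1.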

[2] = Lipid-water partition coefficient, logP of the compound; type: physicochemical
[3] = target: T2, Aldehyde dehydrogenase, mitochondrial (Homo sapiens) (UniProt P05091); assay: Inhibition of human ALDH2 using acetaldehyde as substrate at 100 uM preincubated with enzyme for 15 mins followed by substrate addition in presence of NAD+ and measured for 5 mins by spectrophotometric analysis; details: time 20.0 min; procedure, shortened: as §1
T2 sequence (whole entry): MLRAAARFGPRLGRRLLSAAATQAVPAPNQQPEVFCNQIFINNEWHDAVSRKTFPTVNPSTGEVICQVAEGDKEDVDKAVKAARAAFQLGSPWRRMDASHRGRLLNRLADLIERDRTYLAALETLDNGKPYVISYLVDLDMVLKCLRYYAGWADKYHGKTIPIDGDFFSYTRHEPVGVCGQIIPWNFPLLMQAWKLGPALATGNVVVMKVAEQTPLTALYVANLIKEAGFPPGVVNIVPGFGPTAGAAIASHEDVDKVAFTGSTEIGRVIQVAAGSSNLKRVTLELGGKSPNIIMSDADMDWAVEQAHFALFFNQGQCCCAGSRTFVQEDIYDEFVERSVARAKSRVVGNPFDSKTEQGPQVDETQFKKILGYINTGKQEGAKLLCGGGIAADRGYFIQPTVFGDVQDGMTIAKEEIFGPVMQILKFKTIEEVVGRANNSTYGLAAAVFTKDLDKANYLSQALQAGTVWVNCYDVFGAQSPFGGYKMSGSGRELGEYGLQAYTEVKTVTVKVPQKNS

[4] = target: T3, Aldehyde dehydrogenase, dimeric NADP-preferring (Homo sapiens) (UniProt P30838); assay: Inhibition of human ALDH3A1 using 4-nitrobenzaldehyde as substrate at 100 uM preincubated with enzyme for 15 mins followed by substrate addition in presence of NAD+ and measured for 5 mins by spectrophotometric analysis; details: time 20.0 min; procedure, shortened: as §1
T3 sequence (whole entry): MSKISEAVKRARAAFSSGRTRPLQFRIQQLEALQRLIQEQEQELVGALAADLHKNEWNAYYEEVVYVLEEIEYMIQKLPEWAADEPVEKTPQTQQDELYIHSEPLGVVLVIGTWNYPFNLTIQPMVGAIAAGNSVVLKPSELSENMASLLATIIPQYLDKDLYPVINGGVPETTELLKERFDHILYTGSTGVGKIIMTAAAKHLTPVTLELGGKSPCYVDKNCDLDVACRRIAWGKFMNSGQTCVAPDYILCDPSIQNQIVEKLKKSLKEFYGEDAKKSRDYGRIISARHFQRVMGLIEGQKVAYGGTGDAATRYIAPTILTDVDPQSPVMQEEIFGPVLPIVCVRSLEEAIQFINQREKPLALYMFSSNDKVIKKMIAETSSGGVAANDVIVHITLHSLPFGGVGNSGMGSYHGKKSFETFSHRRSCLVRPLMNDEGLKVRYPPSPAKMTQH

[5] = target: T4, Aldehyde dehydrogenase 1A1 (Homo sapiens, UniProt P00352); assay: Inhibition of human ALDH1A1 using propionaldehyde as substrate preincubated with enzyme for 15 mins followed by substrate addition in presence of NAD+ and measured for 5 mins by spectrophotometric analysis; procedure, shortened: as §1
T4 sequence (P00352 whole entry): T1 sequence (whole entry)

[6] = target: T5, Aldehyde dehydrogenase, mitochondrial (Homo sapiens, UniProt P05091); assay: Inhibition of human ALDH2 using acetaldehyde as substrate preincubated with enzyme for 15 mins followed by substrate addition in presence of NAD+ and measured for 5 mins by spectrophotometric analysis; procedure, shortened: as §1
T5 sequence (P05091 whole entry): T2 sequence (whole entry)

[7] = target: T6, Aldehyde dehydrogenase, dimeric NADP-preferring (Homo sapiens, UniProt P30838); assay: Inhibition of human ALDH3A1 using 4-nitrobenzaldehyde as substrate preincubated with enzyme for 15 mins followed by substrate addition in presence of NAD+ and measured for 5 mins by spectrophotometric analysis; procedure, shortened: as §1
T6 sequence (P30838 whole entry): T3 sequence (whole entry)

A549 [8] = assay: Anticancer activity against human A549 cells assessed as reduction in cell viability at 370 uM incubated for 19 hrs by MTT assay; type: functional, cell-based
MIA PaCa-2 [9] = assay: Anticancer activity against human MIAPaCa-2 cells assessed as reduction in cell viability at 315 uM incubated for 19 hrs by MTT assay; type: functional, cell-based
A549 [10] = assay: Reversal of Mafosfamide resistance in human A549 cells assessed as increase in Mafosfamide sensitivity by measuring reduction in cell viability measured after 19 hrs in presence of Mafosfamide by MTT assay; type: functional, cell-based
Procedure, shortened: (§2)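 A549 and MIA PaCa-2 cells, chosen for high ALDH1A1 expression, were obtained from NCCS. Viability was measured by MTT. Combination arms paired mafosfamide with ALDH1A1 inhibitors. Combination indices were calculated with the Chou–Talalay equation.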

MIA PaCa-2 [11] = assay: Reversal of Mafosfamide resistance in human MIAPaCa-2 cells assessed as increase in Mafosfamide sensitivity by measuring reduction in cell viability measured after 19 hrs in presence of Mafosfamide by MTT assay; type: functional, cell-based; procedure, shortened: as §2
A549 [12] = assay: Synergistic anticancer activity against human A549 cells assessed as combination index incubated for 19 hrs in presence of Mafosfamide by MTT assay; type: functional; procedure, shortened: as §2
MIA PaCa-2 [13] = assay: Synergistic anticancer activity against human MIAPaCa-2 cells assessed as combination index incubated for 19 hrs in presence of Mafosfamide by MTT assay; type: functional; procedure, shortened: as §2
A549 [14] = assay: Anticancer activity against human A549 cells assessed as reduction in cell viability incubated for 19 hrs by MTT assay; type: functional, cell-based; procedure, shortened: as §2
MIA PaCa-2 [15] = assay: Anticancer activity against human MIAPaCa-2 cells assessed as reduction in cell viability incubated for 19 hrs by MTT assay; type: functional, cell-based; procedure, shortened: as §2

| SMILES | inhibition [1] | logP [2] | inhibition [3] | inhibition [4] | IC50 [5] | IC50 [6] | IC50 [7] | Activity (A549 [8]) | Activity (MIA PaCa-2 [9]) | Activity (A549 [10]) | Activity (MIA PaCa-2 [11]) | CI (A549 [12]) | CI (MIA PaCa-2 [13]) | IC50 ([6]; read-out: IC50) | IC50 ([7]; read-out: IC50) | Activity (A549 [14]) | Activity (MIA PaCa-2 [15]) |
| --- | --- | --- | --- | --- | --- | --- | --- | --- | --- | --- | --- | --- | --- | --- | --- | --- | --- |
| CN(C)c1ccc(Cn2c(-c3ccc(N(C)C)cc3)nc3ccccc32)cc1 | inactive | 4.02 | inactive | inactive | – | – | – | – | – | – | – | – | – | – | – | – | – |
| Clc1ccc(-c2nc3ccccc3n2Cc2ccccc2)cc1 | – | 4.73 | – | – | 0.32 µM | Not Active | Not Active | Active | Active | Active | Active | 0.91 | 0.98 | – | – | – | – |
| c1ccc(Cn2c(-c3ccccc3)nc3ccccc32)cc1 | – | 4.19 | – | – | 8.67 µM | – | – | – | – | – | – | – | – | 95.6 µM | 98.3 µM | – | – |
| CN(C)c1ccc(-c2nc3ccccc3n2Cc2ccccc2)cc1 | – | 4.17 | – | – | 0.55 µM | Not Active | Not Active | – | – | Active | Active | 0.69 | 0.81 | – | – | inactive | inactive |
| CC(C)CCn1c(CN2CCN(C(=O)C3CC3)CC2)nc2c1c(=O)n(C)c(=O)n2C | – | – | – | – | – | – | – | – | – | Active | Active | – | – | – | – | – | – |
| COc1ccc(-c2nc3ccccc3n2Cc2ccccc2)cc1 | – | 4.19 | – | – | 1.63 µM | Not Active | Not Active | – | – | Active | Active | 0.74 | 0.84 | – | – | inactive | inactive |
